# G6PDH CS = counter-screen for G6PDH assay hits: L. mesenteroides G6PDH inhibition; Purified L. mesenteroides G6PDH, diaphorase/resazurin coupled fluorescence, 45 min; inhibition, % at 5 µM; hit rate 0.12% among 200,000; AID 1020; in the data active = inhibition above about 50%
# PfG6PD inh = PfG6PD (Plasmodium falciparum) enzyme inhibition. PfGluPho enzyme, NADPH resazurin-diaphorase fluorescence. inhibition, % at 20 µM. hit rate 0.78% among 350,000. AID 504690;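 active = inhibition reaching at least a set limit at 20 µM in the primary screen, cut at about 59% in these data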;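 note: 0% = DMSO wells with substrate and 100% = DMSO wells lacking glucose-6-phosphate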
# HKDC1 inh = inhibitors of human hexokinase HKDC1; hit rate 0.16% among 340,000; recombinant HKDC1, G6PDH/diaphorase resazurin coupled fluorescence; Q2TB90; inhibition, % at 20 µM; AID 493160;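 active = inhibition above about 35% when tested at 20 µM, limit read from the data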;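 note: plate controls were DMSO wells with enzyme for no effect and DMSO wells lacking enzyme for full effect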
#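 Test system: recombinant HKDC1 (HK5) hexokinase enzyme, produced in-house; Amount: enzyme 5 µg/mL final; Buffer or medium: Tris pH 8.0 buffer with MgCl2, Tween-20, BSA, BME; Reagent: glucose and ATP substrates; Doses: 20 µM test compound, 1% DMSO; Incubation: 90 min reaction incubation at room temperature, dark; Detection: resorufin fluorescence at 613 nm.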
# Diaph inh CS = inhibits diaphorase or chemically oxidizes, flagging diaphorase assay artifacts; inhibition, % at 20 µM; diaphorase resazurin-to-resorufin fluorescence, NADH, 16 min; bacterial (C. kluyveri) enzyme, not human; hit rate 0.69% among 190,000;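 active = primary screen inhibition at 20 µM above a set limit, cut at about 50% in these data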;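 note: plate controls were DMSO with full reaction for no effect and wells lacking NADH for full effect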
#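 material = Clostridium kluyveri diaphorase enzyme | amount = 0.14 U/mL diaphorase, enzyme working solution | schedule = incubation 16 min, room temperature | detection = fluorescence of resorufin formed from resazurin, Ex 544/Em 590 nm | benchmarks = positive control minus NADH, DMSO neutral control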
# HKDC1 act conf = confirmation of human HKDC1 activators | shares compounds with HKDC1 inh | recombinant HKDC1, G6PDH/diaphorase resazurin fluorescence; stronger effect = lower value | inhibition, % at 20 µM | hit rate 14% among 740;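 active = inhibition at or below a set negative limit, negative inhibition meaning the enzyme was activated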
# * hit, by the source's call; nt = no result shown. A selection: hits, their analogues and other compounds. The true share with any hit is near 1.2%.
SMILES,G6PDH CS,PfG6PD inh,HKDC1 inh,Diaph inh CS,HKDC1 act conf
Cc1ccc2c(c1)N(Cc1cccc(C#N)c1)C=NS2(=O)=O,nt,-3,-3,nt,nt
CCOC(=O)N1C/C(=C\c2ccccc2)C(=O)/C(=C/c2ccccc2)C1,nt,31,33,nt,11
Oc1cccc(/C=N/N=C/c2cccc(O)c2O)c1O,nt,32,5,nt,nt
O=C(O)c1ccc2c(=O)n(-c3ccccc3)c(=S)[nH]c2c1,nt,29,84*,nt,-2
O=C(N=Nc1c(O)[nH]c2ccc([N+](=O)[O-])cc12)c1ccccc1Cl,nt,5,13,nt,nt
COc1ccc(C(=O)/C=C/Sc2nc3ccccc3o2)cc1,nt,27,38*,nt,4
Cc1ccc([N+](=O)[O-])cc1NC(=O)Nc1cccc(F)c1,nt,7,-5,nt,nt
O=C(N/N=C/c1cccc(O)c1)C(=O)N1CCCCCC1,nt,-13,4,nt,nt
Cc1ccc2c(c1)/C(=N/OS(=O)(=O)c1ccccc1)CCS2,nt,10,-1,nt,nt
CCOC(=O)c1c(C)sc2c1N(C(=O)CCl)c1cc(Cl)ccc1S2,3,12,45*,40,22
CCOC(=O)C1=C(Cc2ccc(Cl)cc2)C(=O)c2ccccc2C1=O,55*,94*,60*,37,39
CN(C1CCCCC1)S(=O)(=O)c1ccc(S(=O)(=O)N2CCCC2)cc1,-8,3,-10,10,nt
c1ccc2oc(C3=NNC(=NC4CC4)SC3)cc2c1,-4,23,-47,19,-24
CCn1c(=O)n(CC)c2cc(N3CCCC3)c(NC(=O)c3ccccc3OC)cc21,nt,7,-37,nt,-20
O=C(NCCCc1ccccc1)c1ccc(CS(=O)Cc2ccccc2Cl)o1 (centres undefined),nt,-9,2,nt,nt
O=C(N/N=C/c1ccc(O)cc1O)/C(=C/c1ccccc1)CCO,-12,-27,-40,19,-19
O=C(NC1=NCCS1)C1Cc2ccccc2CN1C(=O)c1ccccc1 (centres undefined),9,28,2,4,nt
CCCCCCN1C[C@H](O)[C@@H](n2cc(COC(=O)c3ccccc3)nn2)C[C@@H]1c1ccccc1,nt,13,nt,nt,nt
Cc1cccc(CC(=O)N2CCC(N3CCC(C(=O)N4CCOCC4)CC3)CC2)c1,14,3,0,55*,nt
Cc1cc([N+](=O)[O-])nn1CC(=O)N/N=C/c1ccc(O)cc1O,nt,-34,-49,nt,-2
C=C(C1=CCN(S(=O)C(C)(C)C)[C@@H]1CCO)c1ccccc1 (some centres undefined),nt,5,-4,nt,nt
COc1ccc2cc(CCNC(=O)c3ccc(S(=O)(=O)N4CCCC4)cc3)c(=O)[nH]c2c1,nt,8,33,nt,60
O=C(O)CSc1cc(NS(=O)(=O)c2ccc(Br)cc2)c2ccccc2c1O,nt,100*,59*,nt,37
CCN(CC)c1nc2c3c(nc4c(c3c1C#N)CC(=O)N4c1ccc(Cl)cc1)NC(C)=N2,-24,24,13,58*,nt
O=NNc1nc2ccccc2n1Cc1ccccc1,nt,37,-40,nt,-44*
SMILES,G6PDH CS,PfG6PD inh,HKDC1 inh,Diaph inh CS,HKDC1 act conf
O=C(c1c[nH]c(C(=O)C(Cl)(Cl)Cl)c1)c1c(F)cccc1F,nt,-1,38*,nt,14
NS(=O)(=O)c1ccc(N=Nc2c(=O)[nH]n3c(=O)c4c([nH]c23)CCCC4)cc1,30,26,40*,45,72
Cc1cccc(OCC(=O)NCC(=O)N/N=C/c2cccs2)c1,15,25,-8,10,nt
CC[n+]1c(/C=C2\C=C(C)CC(C)C2)sc2ccccc21 (centres undefined),3,49,10,15,nt
COC(=O)C(C(C)C)N(Cc1cc(OC)cc(OC)c1)S(=O)(=O)CCl (centres undefined),nt,27,-2,nt,nt
CCNC(=S)N1CCN(c2ccccn2)CC1,31,-30,-2,8,nt
COc1ccc(CCn2c(NCc3ccco3)nc3c2c(=O)[nH]c(=O)n3C)cc1,14,20,0,-15,nt
Oc1ccc2ccccc2c1C=Nc1ccccc1Br,nt,24,38*,nt,10
COc1ccc(Nc2nc3ccccc3n2C)cc1,nt,6,-3,nt,nt
Cc1nonc1C(=O)N/N=C/c1ccc(O)cc1O,-8,-29,-36,nt,-34*
CC1CCc2c(c3ccccc3n2C(=O)CCl)C1 (centres undefined),nt,12,46*,nt,-11
CCC1(C)Cc2c(sc3nc(SC)[nH]c(=S)c23)CO1 (centres undefined),nt,25,0,nt,nt
O=C(Nc1ccccc1)c1ccc2ccccc2n1,6,24,-5,-4,nt
Cc1ccc2oc(=O)c3cnn(CC(=O)N4CCCCC4C)c3c2c1 (centres undefined),6,-30,-12,13,nt
C=CCN1C=C2C(=O)C(C)(OC(=O)C3CCCC3)C(=O)C(c3ccccc3)=C2C=C1CCCC(=O)OC (centres undefined),nt,-1,13,nt,nt
COc1ccccc1C(=O)Nc1nc2ccccc2s1,nt,26,6,nt,nt
COc1ccc(CN2CCn3nc(C(=O)NC(C)C)cc3C2=O)cc1,7,-5,-75,5,-28
O=c1oc2cc(Oc3c([N+](=O)[O-])cc(C(F)(F)F)cc3[N+](=O)[O-])ccc2c2c1CCCC2,4,14,40*,19,3
O=C1C(Cl)=C(N2CCN(c3ccccc3[N+](=O)[O-])CC2)C(=O)c2ccccc21,42,17,40*,40,-9
COc1cccc(N2CCN(c3ccc4nnc(CCC(=O)Nc5ccc(C)cn5)n4n3)CC2)c1,nt,15,2,nt,nt
Cc1ccccc1Nc1nc(N)nc(CSc2nnc3sc4ccccc4n23)n1,-5,35,36*,46,33
Cn1c(-c2ccccc2)c(C(=O)CC#N)c2ccccc21,-1,-40,-45,2,-42*
CC(=NNC(=S)N1CCCCC1)c1cccc(C)n1,nt,34,-40,nt,-40*
O=C(CNC(=O)OCc1ccccc1)OC(c1ccccc1)c1ccccc1,nt,6,1,nt,nt
COc1ccccc1NS(=O)(=O)c1ccc(C(=O)NCCCN2CCCC2=O)cc1,nt,1,-5,nt,nt
SMILES,G6PDH CS,PfG6PD inh,HKDC1 inh,Diaph inh CS,HKDC1 act conf
N#Cc1c(-c2ccco2)cc(-c2cccnc2)nc1N,11,20,8,52*,nt
Cc1cc(C)n(Cc2ccc(C(=O)N/N=C/c3ccc(-c4ccc([N+](=O)[O-])cc4)o3)o2)n1,nt,11,66*,nt,31
Cc1ccc(-c2csc3nc[nH]c(=S)c23)cc1,9,11,2,70*,nt
CCOC(=O)c1nn(-c2ccc(F)cc2)c(=O)c2c(N)scc12,51*,23,7,32,nt
CCN1CCc2nc(N)sc2C1,0,62*,-5,2,nt
O=C(COC(=O)c1n[nH]c2ccccc12)c1cccc(Br)c1,nt,13,38*,nt,-30*
Cc1cccc(C(=O)N2CC(=O)Nc3ccc(F)cc3C2c2ccc(F)cc2)c1 (centres undefined),nt,12,-3,nt,nt
CCNc1nc(NCC)nc(N/N=C/c2ccc(N(C)C)cc2)n1,2,-17,-8,-16,nt
COc1ccc(C2=NNC(=Nc3cc(S(=O)(=O)N(C)C)ccc3C)SC2)c(OC)c1,nt,35,-125,nt,-120*

# From PubChem
